Measurements as given in ChEMBL document CHEMBL2062435, “Synthesis and in vitro antibacterial activity of gemifloxacin derivatives containing a substituted benzyloxime moiety” (2012).

Legend:
Type in all cases: functional
Staphylococcus aureus [1] = assay: Antimicrobial activity against extended spectrum beta-lactamases-producing methicillin-resistant Staphylococcus aureus 10-15 after 18-24 hrs by two-fold serial dilution method
Method in brief: (§1)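 Agar twofold serial dilution MIC against clinical isolates. MIC was taken as the lowest concentration giving complete inhibition of bacterial growth after incubation at 35 °C for 18-24 h.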

Klebsiella pneumoniae [2] = assay: Antimicrobial activity against extended spectrum beta-lactamases-producing Klebsiella pneumoniae 10-1 after 18-24 hrs by two-fold serial dilution method
Method in brief: (§2)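 Agar-medium twofold serial dilution against Gram-positive and Gram-negative strains; MIC taken as the lowest compound concentration giving complete inhibition of bacterial growth after incubation at 35 °C for 18-24 h.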

[3] = test system: Staphylococcus epidermidis; assay: Antimicrobial activity against extended spectrum beta-lactamases-producing methicillin-resistant Staphylococcus epidermidis 10-10 after 18-24 hrs by two-fold serial dilution method; method in brief: as §1
Escherichia coli [4] = assay: Antimicrobial activity against extended spectrum beta-lactamases-producing Escherichia coli 10-3 after 18-24 hrs by two-fold serial dilution method; method in brief: as §2
Enterococcus faecalis [5] = assay: Antimicrobial activity against Enterococcus faecalis 10-5 after 18-24 hrs by two-fold serial dilution method; method in brief: as §2
Enterococcus faecalis [6] = assay: Antimicrobial activity against Enterococcus faecalis 10-7 after 18-24 hrs by two-fold serial dilution method; method in brief: as §2
Escherichia coli [7] = assay: Antimicrobial activity against extended spectrum beta-lactamases-producing Escherichia coli 10-2 after 18-24 hrs by two-fold serial dilution method; method in brief: as §2
Streptococcus pneumoniae [8] = assay: Antimicrobial activity against extended spectrum beta-lactamases-producing Streptococcus pneumoniae 10-4 after 18-24 hrs by two-fold serial dilution method; method in brief: as §2
Pseudomonas aeruginosa [9] = assay: Antimicrobial activity against extended spectrum beta-lactamases-producing Pseudomonas aeruginosa 10-5 after 18-24 hrs by two-fold serial dilution method; method in brief: as §2
Staphylococcus aureus [10] = assay: Antimicrobial activity against extended spectrum beta-lactamases-producing methicillin-resistant Staphylococcus aureus 10-11 after 18-24 hrs by two-fold serial dilution method; method in brief: as §1
[11] = test system: Staphylococcus epidermidis; assay: Antimicrobial activity against extended spectrum beta-lactamases-producing methicillin-sensitive Staphylococcus epidermidis 10-13 after 18-24 hrs by two-fold serial dilution method; method in brief: as §2
Escherichia coli [12] = assay: Antimicrobial activity against extended spectrum beta-lactamases-producing Escherichia coli 10-4 after 18-24 hrs by two-fold serial dilution method; method in brief: as §2
Enterococcus faecium [13] = assay: Antimicrobial activity against Enterococcus faecium 10-9 after 18-24 hrs by two-fold serial dilution method; method in brief: as §2
Escherichia coli [14] = assay: Antimicrobial activity against Escherichia coli 10-2 after 18-24 hrs by two-fold serial dilution method; method in brief: as §2
[15] = test system: Staphylococcus epidermidis; assay: Antimicrobial activity against extended spectrum beta-lactamases-producing methicillin-sensitive Staphylococcus epidermidis 10-11 after 18-24 hrs by two-fold serial dilution method; method in brief: as §2
Escherichia coli [16] = assay: Antimicrobial activity against Escherichia coli ATCC 25922 after 18-24 hrs by two-fold serial dilution method; method in brief: as §2
Klebsiella pneumoniae [17] = assay: Antimicrobial activity against Klebsiella pneumoniae 10-4 after 18-24 hrs by two-fold serial dilution method; method in brief: as §2
Klebsiella pneumoniae [18] = assay: Antimicrobial activity against extended spectrum beta-lactamases-producing Klebsiella pneumoniae 10-3 after 18-24 hrs by two-fold serial dilution method; method in brief: as §2
Staphylococcus aureus [19] = assay: Antimicrobial activity against extended spectrum beta-lactamases-producing methicillin-sensitive Staphylococcus aureus 10-14 after 18-24 hrs by two-fold serial dilution method; method in brief: as §2
Klebsiella pneumoniae [20] = assay: Antimicrobial activity against extended spectrum beta-lactamases-producing Klebsiella pneumoniae 10-2 after 18-24 hrs by two-fold serial dilution method; method in brief: as §2
Pseudomonas aeruginosa [21] = assay: Antimicrobial activity against Pseudomonas aeruginosa 10-12 after 18-24 hrs by two-fold serial dilution method; method in brief: as §2
Escherichia coli [22] = assay: Antimicrobial activity against Escherichia coli 10-1 after 18-24 hrs by two-fold serial dilution method; method in brief: as §2
Staphylococcus aureus [23] = assay: Antimicrobial activity against Staphylococcus aureus ATCC […] after 18-24 hrs by two-fold serial dilution method; method in brief: as §2
Escherichia coli [24] = assay: Antimicrobial activity against Escherichia coli 10-3 after 18-24 hrs by two-fold serial dilution method; method in brief: as §2
[25] = test system: Staphylococcus epidermidis; assay: Antimicrobial activity against extended spectrum beta-lactamases-producing methicillin-sensitive Staphylococcus epidermidis 10-15 after 18-24 hrs by two-fold serial dilution method; method in brief: as §2
Pseudomonas aeruginosa [26] = assay: Antimicrobial activity against extended spectrum beta-lactamases-producing Pseudomonas aeruginosa 10-9 after 18-24 hrs by two-fold serial dilution method; method in brief: as §2
Staphylococcus aureus [27] = assay: Antimicrobial activity against extended spectrum beta-lactamases-producing methicillin-sensitive Staphylococcus aureus 10-13 after 18-24 hrs by two-fold serial dilution method; method in brief: as §2
Pseudomonas aeruginosa [28] = assay: Antimicrobial activity against extended spectrum beta-lactamases-producing Pseudomonas aeruginosa 10-15 after 18-24 hrs by two-fold serial dilution method; method in brief: as §2
Klebsiella pneumoniae [29] = assay: Antimicrobial activity against Klebsiella pneumoniae 10-2 after 18-24 hrs by two-fold serial dilution method; method in brief: as §2
[30] = test system: Staphylococcus epidermidis; assay: Antimicrobial activity against extended spectrum beta-lactamases-producing methicillin-resistant Staphylococcus epidermidis 10-13 after 18-24 hrs by two-fold serial dilution method; method in brief: as §1
Streptococcus pneumoniae [31] = assay: Antimicrobial activity against extended spectrum beta-lactamases-producing Streptococcus pneumoniae 10-1 after 18-24 hrs by two-fold serial dilution method; method in brief: as §2
Enterococcus faecalis [32] = assay: Antimicrobial activity against Enterococcus faecalis 10-6 after 18-24 hrs by two-fold serial dilution method; method in brief: as §2
Pseudomonas aeruginosa [33] = assay: Antimicrobial activity against extended spectrum beta-lactamases-producing Pseudomonas aeruginosa 10-18 after 18-24 hrs by two-fold serial dilution method; method in brief: as §2
Pseudomonas aeruginosa [34] = assay: Antimicrobial activity against extended spectrum beta-lactamases-producing Pseudomonas aeruginosa 10-20 after 18-24 hrs by two-fold serial dilution method; method in brief: as §2
Klebsiella pneumoniae [35] = assay: Antimicrobial activity against Klebsiella pneumoniae 10-3 after 18-24 hrs by two-fold serial dilution method; method in brief: as §2
Enterococcus faecium [36] = assay: Antimicrobial activity against Enterococcus faecium 10-5 after 18-24 hrs by two-fold serial dilution method; method in brief: as §2

SMILES | MIC (Staphylococcus aureus [1]) [µg/mL] | MIC (Klebsiella pneumoniae [2]) [µg/mL] | MIC [3] [µg/mL] | MIC (Escherichia coli [4]) [µg/mL] | MIC (Enterococcus faecalis [5]) [µg/mL] | MIC (Enterococcus faecalis [6]) [µg/mL] | MIC (Escherichia coli [7]) [µg/mL] | MIC (Streptococcus pneumoniae [8]) [µg/mL] | MIC (Pseudomonas aeruginosa [9]) [µg/mL] | MIC (Staphylococcus aureus [10]) [µg/mL] | MIC [11] [µg/mL] | MIC (Escherichia coli [12]) [µg/mL] | MIC (Enterococcus faecium [13]) [µg/mL] | MIC (Escherichia coli [14]) [µg/mL] | MIC [15] [µg/mL] | MIC (Escherichia coli [16]) [µg/mL] | MIC (Klebsiella pneumoniae [17]) [µg/mL] | MIC (Klebsiella pneumoniae [18]) [µg/mL] | MIC (Staphylococcus aureus [19]) [µg/mL] | MIC (Klebsiella pneumoniae [20]) [µg/mL] | other results
COc1cc(CO/N=C2\CN(c3nc4c(cc3F)c(=O)c(C(=O)O)cn4C3CC3)CC2CN)cc(OC)c1OC.CS(=O)(=O)O (racemic) | 0.25 | > 128 | 2 | 16 | 1 | 2 | > 128 | 8 | 8 | 2 | 2 | 8 | 8 | 16 | 8 | 0.5 | > 128 | > 128 | 0.125 | > 128 | MIC (Pseudomonas aeruginosa [21]): 0.125 µg/mL; MIC (Escherichia coli [22]): 128 µg/mL; MIC (Staphylococcus aureus [23]): 0.125 µg/mL; MIC (Escherichia coli [24]): 16 µg/mL; MIC [25]: 8 µg/mL; MIC (Pseudomonas aeruginosa [26]): 8 µg/mL; MIC (Staphylococcus aureus [27]): 1 µg/mL; MIC (Pseudomonas aeruginosa [28]): 8 µg/mL; MIC (Klebsiella pneumoniae [29]): > 128 µg/mL; MIC [30]: 0.5 µg/mL; MIC (Streptococcus pneumoniae [31]): 1 µg/mL; MIC (Enterococcus faecalis [32]): 4 µg/mL; MIC (Pseudomonas aeruginosa [33]): 4 µg/mL; MIC (Pseudomonas aeruginosa [34]): 0.5 µg/mL; MIC (Klebsiella pneumoniae [35]): 8 µg/mL; MIC (Enterococcus faecium [36]): 8 µg/mL
CS(=O)(=O)O.NCC1CN(c2nc3c(cc2F)c(=O)c(C(=O)O)cn3C2CC2)C/C1=N\OCc1ccc2c(c1)OCO2 (racemic) | 0.5 | 128 | 1 | 16 | 0.5 | 1 | > 128 | 2 | 8 | 1 | 1 | 2 | 4 | 2 | 2 | 0.125 | > 128 | 128 | 0.03 | > 128 | MIC (Pseudomonas aeruginosa [21]): 0.06 µg/mL; MIC (Escherichia coli [22]): 32 µg/mL; MIC (Staphylococcus aureus [23]): 0.06 µg/mL; MIC (Escherichia coli [24]): 8 µg/mL; MIC [25]: 4 µg/mL; MIC (Pseudomonas aeruginosa [26]): 4 µg/mL; MIC (Staphylococcus aureus [27]): 0.5 µg/mL; MIC (Pseudomonas aeruginosa [28]): 4 µg/mL; MIC (Klebsiella pneumoniae [29]): 2 µg/mL; MIC [30]: 0.5 µg/mL; MIC (Streptococcus pneumoniae [31]): 1 µg/mL; MIC (Enterococcus faecalis [32]): 2 µg/mL; MIC (Pseudomonas aeruginosa [33]): 2 µg/mL; MIC (Pseudomonas aeruginosa [34]): 0.25 µg/mL; MIC (Klebsiella pneumoniae [35]): 2 µg/mL; MIC (Enterococcus faecium [36]): 4 µg/mL
COc1ccc(CO/N=C2\CN(c3nc4c(cc3F)c(=O)c(C(=O)O)cn4C3CC3)CC2CN)c([N+](=O)[O-])c1OC.CS(=O)(=O)O (racemic) | 1 | > 128 | 2 | > 128 | 1 | 2 | > 128 | 4 | 8 | 2 | 1 | 8 | 4 | 8 | 4 | 0.5 | > 128 | > 128 | 0.06 | > 128 | MIC (Pseudomonas aeruginosa [21]): 0.06 µg/mL; MIC (Escherichia coli [22]): > 128 µg/mL; MIC (Staphylococcus aureus [23]): 0.06 µg/mL; MIC (Escherichia coli [24]): 16 µg/mL; MIC [25]: 4 µg/mL; MIC (Pseudomonas aeruginosa [26]): 16 µg/mL; MIC (Staphylococcus aureus [27]): 1 µg/mL; MIC (Pseudomonas aeruginosa [28]): 4 µg/mL; MIC (Klebsiella pneumoniae [29]): > 128 µg/mL; MIC [30]: 0.5 µg/mL; MIC (Streptococcus pneumoniae [31]): 1 µg/mL; MIC (Enterococcus faecalis [32]): 4 µg/mL; MIC (Pseudomonas aeruginosa [33]): 8 µg/mL; MIC (Pseudomonas aeruginosa [34]): 0.25 µg/mL; MIC (Klebsiella pneumoniae [35]): 8 µg/mL; MIC (Enterococcus faecium [36]): 4 µg/mL
